Consider nine compounds from ChEMBL document CHEMBL5316281, “Trojan Horse Siderophore Conjugates Induce Pseudomonas aeruginosa Suicide and Qualify the TonB Protein as a Novel Antibiotic Target” (2023).

The subject of experiment [1] is Pseudomonas aeruginosa. In words: Antimicrobial activity against Pseudomonas aeruginosa harboring deltapvdF-deltapchA mutant assessed as effect on pirA transcription level at 10 uM incubated for 8 hrs in presence of iron-depleted CAA medium by qRT-PCR analysis. The class given is functional, organism-based. Summed up: (§1)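 Cells grown in CAA medium for 8 h at 30 °C with vigorous shaking, with or without 10 μM compound; 2.5 x 10⁸ cells stabilized in two volumes RNAprotect; RNA processed per earlier protocol; RT-qPCR with primer efficiencies from serially diluted genomic DNA; double ΔCT analysis.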

Experiment [2] relates to Pseudomonas aeruginosa. Kind of experiment: Antimicrobial activity against Pseudomonas aeruginosa harboring deltapvdF-deltapchA mutant assessed as decrease in fptA transcription level at 10 uM incubated for 8 hrs in presence of iron-depleted CAA medium by qRT-PCR analysis. Format: functional, organism-based. In a few lines: as §1
(In qPCR the cycle at which signal appears reflects the starting amount.)

The subject of experiment [3] is Pseudomonas aeruginosa. Kind of experiment: Antimicrobial activity against Pseudomonas aeruginosa PAO1 assessed as inhibition of bacterial growth in presence of iron-depleted CAA medium. Format: functional, organism-based.
The subject of experiment [4] is Pseudomonas aeruginosa. Kind of experiment: Antimicrobial activity against Pseudomonas aeruginosa harboring deltapvdF-deltapchA mutant assessed as increase in pfeA transcription level at 10 uM incubated for 8 hrs in presence of iron-depleted CAA medium by qRT-PCR analysis. Format: functional, organism-based. In a few lines: as §1
The subject of experiment [5] is Pseudomonas aeruginosa. In words: Antimicrobial activity against Pseudomonas aeruginosa harboring deltapvdF-deltapchA mutant with PirA-PfeA dual deletion assessed as reduction of bacterial growth at 10 uM by growth kinetic assay. Format: functional, organism-based. In a few lines:
(§2)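 Overnight LB culture washed, regrown in CAA at 30 °C, washed, resuspended in CAA at OD600 0.02; fresh sterile-filtered aqueous compound added to 10 µM final; OD600 read in plate reader for 48 h at 30 °C with regular agitation.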

For experiment [6], the system named is Pseudomonas aeruginosa. In words: Antimicrobial activity against Pseudomonas aeruginosa harboring deltapvdF-deltapchA mutant with PirA deletion assessed as reduction of bacterial growth at 10 uM by growth kinetic assay. The class given is functional, organism-based. Summed up:
as §2

Experiment [7] deals with Pseudomonas aeruginosa. In words: Antimicrobial activity against Pseudomonas aeruginosa harboring deltapvdF-deltapchA mutant with PfeA deletion assessed as reduction of bacterial growth at 10 uM by growth kinetic assay. The class given is functional, organism-based. In a few lines: as §2
Experiment [8] has as its system Pseudomonas aeruginosa. In words: Antimicrobial activity against Pseudomonas aeruginosa harboring deltapvdF-deltapchA mutant assessed as inhibition of bacterial growth by measuring minimal inhibitory concentration incubated for 24 hrs in presence of iron-depleted CAA medium. The class given is functional.
The subject of experiment [9] is Pseudomonas aeruginosa. Kind of experiment: Antimicrobial activity against Pseudomonas aeruginosa harboring deltapvdF-deltapchA mutant assessed as inhibition of bacterial growth by measuring minimal inhibitory concentration incubated for 48 hrs in presence of iron-depleted CAA medium. The class given is functional.
The subject of experiment [10] is Pseudomonas aeruginosa. Kind of experiment: Antimicrobial activity against Pseudomonas aeruginosa PAO1 assessed as fold increase in pfeA transcription level at 10 uM incubated for 8 hrs in presence of iron-depleted CAA medium by qRT-PCR analysis. Format: functional. In a few lines:
as §1

The source made the active and inactive calls. The calls are words filed in the database; no cut-off is given here. Where a SMILES comes first, the peptide text is derived from it. The star is where a group is joined. X1 = O=C(COCC(=O)*)NCCOCCOCCOCCOCCOCCOCCOCCOCCn1cc(CCCC(=O)Nc2c(CNC(=O)c3cccc(O)c3O)cc(CNC(=O)c3cccc(O)c3O)cc2CNC(=O)c2cccc(O)c2O)nn1

In the case of H-VIELGEQTVVATAQEETKQK-NH2, the outcome in the experiment with Pseudomonas aeruginosa [1], in the experiment with Pseudomonas aeruginosa [3], with Pseudomonas aeruginosa [4], in the experiment on Pseudomonas aeruginosa [5], in the experiment with Pseudomonas aeruginosa [6] and with Pseudomonas aeruginosa [7] was inactive. Besides, in the experiment on Pseudomonas aeruginosa [2], the outcome was Active.

With `CC[C@H](C)[C@H](NC(=O)[C@@H](NC(=O)COCC(=O)NCCOCCOCCOCCOCCOCCOCCOCCOCCn1cc(CCCC(=O)Nc2c(CNC(=O)c3cccc(O)c3O)cc(CNC(=O)c3cccc(O)c3O)cc2CNC(=O)c2cccc(O)c2O)nn1)C(C)C)C(=O)N[C@@H](CCC(=O)O)C(=O)N[C@@H](CC(C)C)C(=O)NCC(=O)N[C@@H](CCC(=O)O)C(=O)N[C@@H](CCC(N)=O)C(=O)N[C@H](C(=O)N[C@H](C(=O)N[C@H](C(=O)N[C@@H](C)C(=O)N[C@H](C(=O)N[C@@H](C)C(=O)N[C@@H](CCC(N)=O)C(=O)N[C@@H](CCC(=O)O)C(=O)N[C@@H](CCC(=O)O)C(=O)N[C@H](C(=O)N[C@@H](CCCCN)C(=O)N[C@@H](CCC(N)=O)C(=O)N[C@@H](CCCCN)C(N)=O)[C@@H](C)O)[C@@H](C)O)C(C)C)C(C)C)[C@@H](C)O` (X1-VIELGEQTVVATAQEETKQK-NH2), the result in the experiment on Pseudomonas aeruginosa [3] and in the experiment with Pseudomonas aeruginosa [6] was inactive. Besides, the result in the experiment with Pseudomonas aeruginosa [5] and in the experiment on Pseudomonas aeruginosa [7] was Active. Moreover, the minimum inhibitory concentration (MIC) in the experiment with Pseudomonas aeruginosa [8] and in the experiment on Pseudomonas aeruginosa [9] was more than 64 µM each time.

For the compound `CC[C@H](C)[C@H](NC(=O)[C@H](CCSC)NC(=O)[C@@H](NC(=O)[C@H](C)NC(=O)CNC(=O)[C@H](CC(C)C)NC(=O)[C@H](CC(=O)O)NC(=O)[C@@H](NC(=O)[C@H](CO)NC(=O)[C@H](CO)NC(=O)[C@H](CC(=O)O)NC(=O)COCC(=O)NCCOCCOCCOCCOCCOCCOCCOCCOCCn1cc(CCCC(=O)Nc2c(CNC(=O)c3cccc(O)c3O)cc(CNC(=O)c3cccc(O)c3O)cc2CNC(=O)c2cccc(O)c2O)nn1)C(C)C)[C@@H](C)O)C(=O)N[C@H](C(=O)N[C@@H](CO)C(=O)N[C@@H](CC(N)=O)C(=O)N[C@@H](CCC(N)=O)C(=O)N[C@@H](CC(C)C)C(=O)NCC(=O)N[C@H](C(=O)N[C@H](C(=O)N[C@@H](CCCCN)C(N)=O)[C@@H](C)CC)[C@@H](C)O)[C@@H](C)O` (X1-DSSVDLGATMITSNQLGTIK-NH2), the outcome with Pseudomonas aeruginosa [1], with Pseudomonas aeruginosa [3] and with Pseudomonas aeruginosa [6] was inactive. Moreover, the outcome with Pseudomonas aeruginosa [2], with Pseudomonas aeruginosa [4], in the experiment with Pseudomonas aeruginosa [5] and in the experiment on Pseudomonas aeruginosa [7] was Active. In addition, the MIC with Pseudomonas aeruginosa [8] and in the experiment on Pseudomonas aeruginosa [9] was more than 64 µM in each case.

In the case of H-DSSVDLGATMITSNQLGTIK-NH2, the result with Pseudomonas aeruginosa [1], with Pseudomonas aeruginosa [3], in the experiment with Pseudomonas aeruginosa [4], in the experiment with Pseudomonas aeruginosa [5], in the experiment on Pseudomonas aeruginosa [6] and in the experiment on Pseudomonas aeruginosa [7] was inactive. Besides, the result in the experiment with Pseudomonas aeruginosa [2] was Active.

Take H-SLIRVSQDDLVQMSPSVISAARPK-NH2: the result with Pseudomonas aeruginosa [1], in the experiment with Pseudomonas aeruginosa [3], with Pseudomonas aeruginosa [4], in the experiment with Pseudomonas aeruginosa [5], in the experiment with Pseudomonas aeruginosa [6] and with Pseudomonas aeruginosa [7] was inactive. In the experiment on Pseudomonas aeruginosa [2], the result was Active.

As for `CC[C@H](C)[C@H](NC(=O)[C@H](CC(C)C)NC(=O)[C@H](CO)NC(=O)COCC(=O)NCCOCCOCCOCCOCCOCCOCCOCCOCCn1cc(CCCC(=O)Nc2c(CNC(=O)c3cccc(O)c3O)cc(CNC(=O)c3cccc(O)c3O)cc2CNC(=O)c2cccc(O)c2O)nn1)C(=O)N[C@@H](CCCNC(=N)N)C(=O)N[C@H](C(=O)N[C@@H](CO)C(=O)N[C@@H](CCC(N)=O)C(=O)N[C@@H](CC(=O)O)C(=O)N[C@@H](CC(=O)O)C(=O)N[C@@H](CC(C)C)C(=O)N[C@H](C(=O)N[C@@H](CCC(N)=O)C(=O)N[C@@H](CCSC)C(=O)N[C@@H](CO)C(=O)N1CCC[C@H]1C(=O)N[C@@H](CO)C(=O)N[C@H](C(=O)N[C@H](C(=O)N[C@@H](CO)C(=O)N[C@@H](C)C(=O)N[C@@H](C)C(=O)N[C@@H](CCCNC(=N)N)C(=O)N1CCC[C@H]1C(=O)N[C@@H](CCCCN)C(N)=O)[C@@H](C)CC)C(C)C)C(C)C)C(C)C` (X1-SLIRVSQDDLVQMSPSVISAARPK-NH2), the result with Pseudomonas aeruginosa [3] and with Pseudomonas aeruginosa [6] was inactive. The outcome with Pseudomonas aeruginosa [5] and in the experiment on Pseudomonas aeruginosa [7] was Active. Also, the MIC in the experiment on Pseudomonas aeruginosa [8] and with Pseudomonas aeruginosa [9] was more than 64 µM throughout.

For the compound `C#CCNC(=O)CN1CCN(CC(=O)NCCNC(=O)c2cccc(O)c2O)CCN(CC(=O)NCCNC(=O)c2cccc(O)c2O)CCN(CC(=O)NCCNC(=O)c2cccc(O)c2O)CC1`, the outcome in the experiment with Pseudomonas aeruginosa [1], in the experiment on Pseudomonas aeruginosa [3] and with Pseudomonas aeruginosa [7] was inactive. In addition, the outcome in the experiment on Pseudomonas aeruginosa [2] and in the experiment on Pseudomonas aeruginosa [6] was Active. Also, the MIC in the experiment on Pseudomonas aeruginosa [8] and in the experiment on Pseudomonas aeruginosa [9] was 64 µM each time. In addition, the “fold change (FC)” value in the experiment with Pseudomonas aeruginosa [10] was determined as 2.

For the compound `CC[C@H](C)[C@H](NC(=O)[C@H](CCSC)NC(=O)[C@@H](NC(=O)[C@H](C)NC(=O)CNC(=O)[C@H](CC(C)C)NC(=O)[C@H](CC(=O)O)NC(=O)[C@@H](NC(=O)[C@H](CO)NC(=O)[C@H](CO)NC(=O)[C@@H](N)CC(=O)O)C(C)C)[C@@H](C)O)C(=O)N[C@H](C(=O)N[C@@H](CO)C(=O)N[C@@H](CC(N)=O)C(=O)N[C@@H](CCC(N)=O)C(=O)N[C@@H](CC(C)C)C(=O)NCC(=O)N[C@H](C(=O)N[C@H](C(=O)N[C@@H](CCCCNC(=O)COCC(=O)NCCOCCOCCOCCOCCOCCOCCOCCOCCn1cc(CCCC(=O)Nc2c(CNC(=O)c3cccc(O)c3O)cc(CNC(=O)c3cccc(O)c3O)cc2CNC(=O)c2cccc(O)c2O)nn1)C(N)=O)[C@@H](C)CC)[C@@H](C)O)[C@@H](C)O` (H-DSSVDLGATMITSNQLGTIK(X1)-NH2), the outcome with Pseudomonas aeruginosa [1], in the experiment with Pseudomonas aeruginosa [3] and with Pseudomonas aeruginosa [6] was inactive. In addition, the result in the experiment on Pseudomonas aeruginosa [2], in the experiment with Pseudomonas aeruginosa [4], in the experiment with Pseudomonas aeruginosa [5] and in the experiment on Pseudomonas aeruginosa [7] was Active. The MIC in the experiment with Pseudomonas aeruginosa [8] and with Pseudomonas aeruginosa [9] was more than 64 µM throughout.

On to `CC[C@H](C)[C@H](NC(=O)[C@H](CC(C)C)NC(=O)[C@@H](N)CO)C(=O)N[C@@H](CCCNC(=N)N)C(=O)N[C@H](C(=O)N[C@@H](CO)C(=O)N[C@@H](CCC(N)=O)C(=O)N[C@@H](CC(=O)O)C(=O)N[C@@H](CC(=O)O)C(=O)N[C@@H](CC(C)C)C(=O)N[C@H](C(=O)N[C@@H](CCC(N)=O)C(=O)N[C@@H](CCSC)C(=O)N[C@@H](CO)C(=O)N1CCC[C@H]1C(=O)N[C@@H](CO)C(=O)N[C@H](C(=O)N[C@H](C(=O)N[C@@H](CO)C(=O)N[C@@H](C)C(=O)N[C@@H](C)C(=O)N[C@@H](CCCNC(=N)N)C(=O)N1CCC[C@H]1C(=O)N[C@@H](CCCCNC(=O)COCC(=O)NCCOCCOCCOCCOCCOCCOCCOCCOCCn1cc(CCCC(=O)Nc2c(CNC(=O)c3cccc(O)c3O)cc(CNC(=O)c3cccc(O)c3O)cc2CNC(=O)c2cccc(O)c2O)nn1)C(N)=O)[C@@H](C)CC)C(C)C)C(C)C)C(C)C` (H-SLIRVSQDDLVQMSPSVISAARPK(X1)-NH2), for which the outcome in the experiment with Pseudomonas aeruginosa [3] and in the experiment with Pseudomonas aeruginosa [6] was inactive. For the same compound, the result in the experiment on Pseudomonas aeruginosa [5] and in the experiment on Pseudomonas aeruginosa [7] was Active. For the same compound, the MIC in the experiment on Pseudomonas aeruginosa [8] and in the experiment on Pseudomonas aeruginosa [9] was more than 64 µM throughout.

In general, MIC refers to the lowest concentration found to suppress growth.
